Results reported in ChEMBL document CHEMBL2417474, “Synthesis, antiproliferative and anti-inflammatory activities of some novel 6-aryl-2-(p-(methanesulfonyl)phenyl)-4,5-dihydropyridazi-3(2H)-ones” (Eur J Med Chem, 2013).
pIC50: −log10 of the molar value.

Experiments:
[1] = test system: UACC-257; assay: Growth inhibition of human UACC257 cells after 48 hrs by sulforhodamine B assay; assay type: functional; conditions: UACC-257, 48 h
How it was run: (§1)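 NCI 60-line panel. Cells were grown in medium with 5% fetal calf serum and 2 mM L-glutamine and preincubated 24 h in plates. Compound in DMSO was added at 10^-4 to 10^-8 M (five 10-fold levels), with continuous exposure for 48 h. Growth was read by SRB protein staining. GI50 is the concentration giving 50% reduction in net protein increase versus control cells.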

[2] = test system: UACC-257; assay: Growth inhibition of human UACC257 cells assessed as cell growth at 10 uM after 48 hrs by sulforhodamine B assay; assay type: functional; conditions: UACC-257, 48 h, read-out: Activity
How it was run: (§2)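 Single-dose NCI screen. Tumor lines were cultured in medium with 5% fetal calf serum and 2 mM L-glutamine, preincubated 24 h, then given compound in DMSO. After 48 h continuous exposure, cell growth was estimated by sulforhodamine B protein assay.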

[3] = test system: SNB-19; assay: Growth inhibition of human SNB19 cells after 48 hrs by sulforhodamine B assay; assay type: functional; conditions: SNB-19, 48 h; for CC50: read-out: LC50 (the source's name)
How it was run: (§3)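 NCI 60-cell-line panel. Cells were grown in medium with 5% fetal calf serum and 2 mM L-glutamine, then preincubated 24 h in plates. Compounds were added from DMSO at five 10-fold concentrations from 100 to 0.01 µM and left on cells continuously for 48 h. Cell growth was read by sulforhodamine B protein stain. GI50 is the concentration that halves net protein increase relative to control cells.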

[4] = Growth inhibition of human NCI-ADR-RES cells assessed as cell growth at 10 uM after 48 hrs by sulforhodamine B assay; assay type: functional; conditions: read-out: Activity
[5] = test system: MDA-MB-231; assay: Growth inhibition of human MDA-MB-231 cells after 48 hrs by sulforhodamine B assay; assay type: functional; conditions: MDA-MB-231, 48 h
How it was run: (§4)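 NCI 60-cell-line panel grown in RPMI-type medium with 5% fetal calf serum and 2 mM L-glutamine. Cells preincubated 24 h, then exposed continuously for 48 h to compound in DMSO at 10^-4 to 10^-8 M (five 10-fold levels). Growth read by SRB protein stain. GI50 is the concentration giving a 50% reduction in net protein increase relative to control cells.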

[6] = test system: UO-31; assay: Growth inhibition of human UO31 cells after 48 hrs by sulforhodamine B assay; assay type: functional; conditions: UO-31, 48 h; how it was run: as §1
[7] = test system: CCRF-CEM; assay: Growth inhibition of human CCRF-CEM cells after 48 hrs by sulforhodamine B assay; assay type: functional, cell-based; how it was run: as §4
[8] = test system: T47D; assay: Growth inhibition of human T47D cells assessed as cell growth at 10 uM after 48 hrs by sulforhodamine B assay; assay type: functional; conditions: read-out: Activity; how it was run: as §2
[9] = test system: SF-268; assay: Growth inhibition of human SF268 cells after 48 hrs by sulforhodamine B assay; assay type: functional; conditions: SF-268, 48 h; for CC50: read-out: LC50 (the source's name); how it was run: as §3
[10] = test system: SN12C; assay: Growth inhibition of human SN12C cells assessed as cell growth at 10 uM after 48 hrs by sulforhodamine B assay; assay type: functional; conditions: read-out: Activity
[11] = test system: MDA-MB-435; assay: Growth inhibition of human MDA-MB-435 cells assessed as cell growth at 10 uM after 48 hrs by sulforhodamine B assay; assay type: functional; conditions: MDA-MB-435, 48 h, read-out: Activity
[12] = test system: IGROV-1; assay: Growth inhibition of human IGROV1 cells assessed as cell growth at 10 uM after 48 hrs by sulforhodamine B assay; assay type: functional; conditions: IGROV-1, 48 h, read-out: Activity
[13] = test system: Malme-3M; assay: Growth inhibition of human MALME-3M cells after 48 hrs by sulforhodamine B assay; assay type: functional; conditions: for CC50: read-out: LC50 (the source's name); how it was run: as §4
[14] = test system: NCI-H522; assay: Growth inhibition of human NCI-H522 cells after 48 hrs by sulforhodamine B assay; assay type: functional; conditions: NCI-H522, 48 h; how it was run: as §3
[15] = test system: ACHN; assay: Growth inhibition of human ACHN cells after 48 hrs by sulforhodamine B assay; assay type: functional; how it was run: as §4
[16] = test system: SK-MEL-2; assay: Growth inhibition of human SK-MEL-2 cells assessed as cell growth at 10 uM after 48 hrs by sulforhodamine B assay; assay type: functional; conditions: SK-MEL-2, 48 h, read-out: Activity
[17] = test system: OVCAR-3; assay: Growth inhibition of human OVCAR3 cells after 48 hrs by sulforhodamine B assay; assay type: functional; conditions: OVCAR-3, 48 h; how it was run: as §3
[18] = test system: OVCAR-4; assay: Growth inhibition of human OVCAR4 cells assessed as cell growth at 10 uM after 48 hrs by sulforhodamine B assay; assay type: functional; conditions: OVCAR-4, 48 h, read-out: Activity
[19] = test system: UACC-62; assay: Growth inhibition of human UACC62 cells assessed as cell growth at 10 uM after 48 hrs by sulforhodamine B assay; assay type: functional; conditions: UACC-62, 48 h, read-out: Activity; how it was run: as §2
[20] = test system: HOP-92; assay: Growth inhibition of human HOP92 cells assessed as cell growth at 10 uM after 48 hrs by sulforhodamine B assay; assay type: functional; conditions: HOP-92, 48 h, read-out: Activity
[21] = Growth inhibition of human Hs 578T cells after 48 hrs by sulforhodamine B assay; assay type: functional; how it was run: as §4
[22] = test system: 786-0; assay: Growth inhibition of human 786-0 cells assessed as cell growth at 10 uM after 48 hrs by sulforhodamine B assay; assay type: functional; conditions: 786-0, 48 h, read-out: Activity
[23] = test system: COLO 205; assay: Growth inhibition of human COLO205 cells assessed as cell growth at 10 uM after 48 hrs by sulforhodamine B assay; assay type: functional; conditions: COLO 205, 48 h, read-out: Activity
[24] = test system: MDA-MB-231; assay: Growth inhibition of human MDA-MB-231 cells assessed as cell growth at 10 uM after 48 hrs by sulforhodamine B assay; assay type: functional; conditions: MDA-MB-231, 48 h, read-out: Activity
[25] = test system: Rattus norvegicus; assay: Antiinflammatory activity in Wistar rat assessed as inhibition of carrageenan-induced paw edema at 0.05 mmol/kg, po administered 30 mins prior challenge measured after 3 hrs; assay type: functional
How it was run: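 Wistar rats of either sex, 150–175 g, fasted 16 h, 6 per group. Dosed orally at 0.05 mmol/kg, suspended in 1% CMC in water (10 ml/kg). 30 min later, 0.1 ml of 1% carrageenan in saline injected subplantar into the left hind paw. Paw volume read by plethysmometer at 0, 3 and 5 h. % inhibition = (1 − Vt/Vc) × 100 against the vehicle group.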

[26] = test system: SNB-75; assay: Growth inhibition of human SNB75 cells assessed as cell growth at 10 uM after 48 hrs by sulforhodamine B assay; assay type: functional; conditions: SNB-75, 48 h, read-out: Activity
[27] = Growth inhibition of human HCC2998 cells after 48 hrs by sulforhodamine B assay; assay type: functional; conditions: HCC 2998, 48 h; for CC50: read-out: LC50 (the source's name); how it was run: as §4

SMILES: Cc1cc(O)ccc1C1=NN(c2ccc(S(C)(=O)=O)cc2)C(=O)CC1
- GI50 [1]: 5.65 µM
- LC50 (concentration killing 50% of cells) [1]: > 100 µM
- TGI [1]: > 100 µM
- growth at 10 µM [2]: 93%
- GI50 [3]: 50.4 µM
- TGI [3]: > 100 µM
- CC50 [3]: > 100 µM
- growth at 10 µM [4]: 40.6%
- GI50 [5]: 17.1 µM
- LC50 [5]: > 100 µM
- TGI [5]: > 100 µM
- GI50 [6]: 14.8 µM
- LC50 (concentration killing 50% of cells) [6]: > 100 µM
- TGI [6]: > 100 µM
- GI50 [7]: 9.09 µM
- TGI [7]: > 100 µM
- CC50 ([7]; read-out: LC50 (the source's name)): > 100 µM
- growth at 10 µM [8]: 84.8%
- GI50 [9]: 40 µM
- TGI [9]: > 100 µM
- CC50 [9]: > 100 µM
- growth at 10 µM [10]: 90.3%
- growth at 10 µM [11]: -8.25%
- growth at 10 µM [12]: 43.5%
- GI50 [13]: 5.37 µM
- TGI [13]: > 100 µM
- CC50 [13]: > 100 µM
- GI50 [14]: 2530 nM
- LC50 (concentration killing 50% of starting cells) [14]: > 100 µM
- TGI [14]: 8.6 µM
- GI50 [15]: 37.8 µM
- LC50 (concentration killing 50% of starting cells) [15]: > 100 µM
- TGI [15]: > 100 µM
- growth at 10 µM [16]: 68.7%
- GI50 [17]: 3410 nM
- LC50 (lethal concentration, 50% net cell kill) [17]: > 100 µM
- TGI [17]: 9.44 µM
- growth at 10 µM [18]: 98%
- growth at 10 µM [19]: 52.9%
- growth at 10 µM [20]: 92.8%
- GI50 [21]: 4150 nM
- LC50 (concentration giving 50% net cell kill) [21]: > 100 µM
- TGI [21]: > 100 µM
- growth at 10 µM [22]: 84.1%
- growth at 10 µM [23]: 65.8%
- growth at 10 µM [24]: 74.8%
- inhibition in vivo at 50 µmol/kg [25]: 33.3%
- growth at 10 µM [26]: 75.2%
- GI50 [27]: 46.7 µM
- TGI [27]: > 100 µM
- CC50 [27]: > 100 µM

SMILES: Cc1ccc(C2=NN(c3ccc(S(C)(=O)=O)cc3)C(=O)CC2)cc1
- GI50 [1]: 0.61 µM
- LC50 (concentration killing 50% of cells) [1]: > 100 µM
- TGI [1]: > 100 µM
- growth at 10 µM [2]: 50.7%
- GI50 [3]: 1.25 µM
- TGI [3]: > 100 µM
- CC50 [3]: > 100 µM
- growth at 10 µM [4]: 6.72%
- GI50 [5]: 0.83 µM
- LC50 [5]: > 100 µM
- TGI [5]: > 100 µM
- GI50 [6]: 4.72 µM
- LC50 (concentration killing 50% of cells) [6]: > 100 µM
- TGI [6]: > 100 µM
- GI50 [7]: 1.16 µM
- pIC50 [7]: < 4.00
- TGI [7]: > 100 µM
- growth at 10 µM [8]: 32.7%
- GI50 [9]: 2.94 µM
- TGI [9]: > 100 µM
- CC50 [9]: > 100 µM
- growth at 10 µM [10]: 39.7%
- growth at 10 µM [11]: -61.2%
- growth at 10 µM [12]: 59.2%
- TGI [13]: > 100 µM
- CC50 [13]: > 100 µM
- GI50 [14]: 220 nM
- LC50 (concentration killing 50% of starting cells) [14]: > 100 µM
- TGI [14]: 1 µM
- GI50 [15]: 4.02 µM
- LC50 (concentration killing 50% of starting cells) [15]: > 100 µM
- TGI [15]: > 100 µM
- growth at 10 µM [16]: 6.35%
- GI50 [17]: 360 nM
- LC50 (lethal concentration, 50% net cell kill) [17]: > 100 µM
- TGI [17]: 3.33 µM
- growth at 10 µM [18]: 60.8%
- growth at 10 µM [19]: 42.9%
- growth at 10 µM [20]: 60.9%
- GI50 [21]: 460 nM
- LC50 (concentration giving 50% net cell kill) [21]: > 100 µM
- growth at 10 µM [22]: 38.3%
- growth at 10 µM [23]: 4.23%
- growth at 10 µM [24]: 47.8%
- inhibition in vivo at 50 µmol/kg [25]: 46.7%
- growth at 10 µM [26]: 8.1%
- GI50 [27]: 2.75 µM
- TGI [27]: > 100 µM
- CC50 [27]: > 100 µM
